One compound from ChEMBL document CHEMBL4130438, “6,7-Seco-ent-Kauranoids Derived from Oridonin as Potential Anticancer Agents” (J Nat Prod, 2017) can be followed below.

Molecules are shown by their SMILES. Active and inactive are the calls of the source. No cut-off for these calls is given here.

The subject of series [1] is MCF7. The series is described as follows: Induction of apoptosis in human MCF7 cells assessed as decrease in Bcl2 expression level after 48 hrs by Western blot analysis. It is filed as functional, cell-based. A digest of the protocol: (§1)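 MCF-7 cells treated 48 h with 0, 0.5, 1.0, 2.0 or 4.0 μM, then lysed on ice. 20 μg protein per lane run on 8–12% SDS-PAGE and transferred to PVDF. Probed overnight at 4 °C for caspase-3, pro-caspase-3, Bax, Bcl-2, p-ERK and p53, with fluorescent secondary antibodies. Densities normalised to β-actin; three independent experiments.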
On the technique in general: In western blotting, separated proteins are transferred to a membrane and probed.

The species entered for series [2] is Homo sapiens. In words: Antiproliferative activity against human KB/CP4 cells after 48 hrs by MTT assay. It is filed as functional, cell-based. (In general: Formazan colour is commonly taken as a measure of viable cells.)
Series [3] has as its system Bel-7402. In words: Cytotoxicity against human Bel7402 cells assessed as decrease in cell viability after 24 hrs by LDH release assay. It is filed as functional, cell-based. The method in brief:
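MCF-7 and Bel-7402 cells seeded at ~5 × 10^3 per well for 24 h, then exposed to compounds. LDH released into the medium measured with CytoTox-ONE reagent (10 min, ambient temperature) followed by stop solution. Fluorescence read at ex 560/em 590 nm.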
(In general: Release of lactate dehydrogenase indicates damage to the cell membrane.)

In series [4] the test system is MCF7. In words: Induction of apoptosis in human MCF7 cells assessed as decrease in p53 expression level after 48 hrs by Western blot analysis. It is filed as functional, cell-based. A digest of the protocol: as §1
The subject of series [5] is MCF7. In words: Induction of apoptosis in human MCF7 cells assessed as viable cells at 0.25 uM after 24 hrs by Annexin-V FITC/propidium iodide staining based flow cytometry (reference value: 97.5%). It is filed as functional. The conditions noted are these: MCF7, 24 h, read-out: Activity.
For series [6], the system named is MCF7. The series is described as follows: Induction of apoptosis in human MCF7 cells assessed as early apoptotic cells at 2 uM after 24 hrs by Annexin-V FITC/propidium iodide staining based flow cytometry (reference value: 1.60%). It is filed as functional.
In series [7] the test system is MCF7. The series is described as follows: Induction of apoptosis in human MCF7 cells assessed as viable cells at 0.50 uM after 24 hrs by Annexin-V FITC/propidium iodide staining based flow cytometry (reference value: 97.5%). It is filed as functional. The conditions noted are these: MCF7, 24 h, read-out: Activity.
Series [8] has as its system MCF7. In words: Cell cycle arrest in human MCF7 cells assessed as accumulation at G2/M phase at 2 uM after 48 hrs by propidium iodide staining based flow cytometry (reference value: 12.72%). It is filed as functional.
Series [9] relates to MCF7. In words: Cell cycle arrest in human MCF7 cells assessed as accumulation at G1 phase at 2 uM after 48 hrs by propidium iodide staining based flow cytometry (reference value: 70.27%). It is filed as functional.
The subject of series [10] is Mus musculus. In words: Toxicity in ICR mouse xenografted with […] cells assessed as effect on body weight loss at 10 to 20 mg/kg, iv qd administered for 14 consecutive days. It is filed as organism-based. To be noted: in vivo. A digest of the protocol: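 Male ICR mice, five weeks old, implanted s.c. in the right flank with 1 × 10^6 H22 cells. After 7 days, randomised into groups of eight. Given i.v. once daily for 14 days, 10 or 20 mg/kg in 10% DMF/2% poloxamer/88% saline; negative controls received 0.9% saline i.v., positive control 20 mg/kg oridonin. Body weight and tumour volume (L × W²/2) recorded every 2 days. Tumours excised and weighed at sacrifice; inhibition (%) = (1 − treated/control mean tumour weight) × 100.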

The test system of series [11] is MCF7. The series is described as follows: Induction of apoptosis in human MCF7 cells assessed as early apoptotic cells at 1 uM after 24 hrs by Annexin-V FITC/propidium iodide staining based flow cytometry (reference value: 1.60%). It is filed as functional.
Series [12] has as its system MCF7. In words: Induction of apoptosis in human MCF7 cells assessed as necrotic cells at 0.50 uM after 24 hrs by Annexin-V FITC/propidium iodide staining based flow cytometry (reference value: 0.610%). It is filed as functional.
For series [13], the system named is MCF7. In words: Induction of apoptosis in human MCF7 cells assessed as increase in ERK phosphorylation after 48 hrs by Western blot analysis. It is filed as functional, cell-based.
Series [14] relates to MCF7. The series is described as follows: Cell cycle arrest in human MCF7 cells assessed as accumulation at G2/M phase at 1 uM after 48 hrs by propidium iodide staining based flow cytometry (reference value: 12.72%). It is filed as functional.
Series [15] deals with MCF7. In words: Induction of apoptosis in human MCF7 cells assessed as necrotic cells at 1 uM after 24 hrs by Annexin-V FITC/propidium iodide staining based flow cytometry (reference value: 0.610%). It is filed as functional.
Series [16] concerns MCF7. The series is described as follows: Cell cycle arrest in human MCF7 cells assessed as accumulation at G1 phase at 0.50 uM after 48 hrs by propidium iodide staining based flow cytometry (reference value: 70.27%). It is filed as functional.
The test system of series [17] is MCF7. The series is described as follows: Antiproliferative activity against human MCF7 cells after 72 hrs by MTT assay. It is filed as functional, cell-based. To be noted: MCF7, 72 h. The method in brief:
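Cells pre-incubated 24 h at 37 °C, 5% CO2 in 96-well plates, then exposed to a range of compound concentrations (DMSO ≤0.25%) for 72 h. Viable cells read by MTT colour at 570 nm. Performed in quadruplicate, repeated three times. IC50 reported as means ± SD, n = 3.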

In series [18] the test system is MCF7. The series is described as follows: Induction of apoptosis in human MCF7 cells assessed as increase in Bax expression level after 48 hrs by Western blot analysis. It is filed as functional, cell-based.
Series [19] deals with MCF7. In words: Induction of apoptosis in human MCF7 cells assessed as increase in caspase 3 expression level after 48 hrs by Western blot analysis. It is filed as functional, cell-based.
For series [20], the system named is MCF7. The series is described as follows: Induction of apoptosis in human MCF7 cells after 24 hrs by Annexin-V FITC/propidium iodide staining based flow cytometry. It is filed as functional, cell-based.

By IC50 is commonly meant the concentration at which inhibition is half-maximal. A low value points to inhibition by little substance. On to `C=C1C(=O)[C@@]23C(=O)OC[C@]4(C=CCC(C)(C)[C@H]4C=O)[C@@H]2CC[C@@H]1[C@H]3OC(=O)c1ccc(F)cc1`, for which the Activity result in [1] is “Dose-dependent effect”; in [4], “Dose-dependent effect”; in series [6], 14%; in [8], 24.8%; in series [9] it was 57.49%; in [10], “Non-Toxic”. The Activity in series [11] was 10.2%; in [12], 0.901%; in [13], “Dose-dependent effect”; in series [14], 21.23%; in series [15], 1.93%; in [16], 64.82%. The Activity result in series [18], in series [19] and in series [20] was “Dose-dependent effect” each time. Moreover, in series [2], the outcome was Active. In addition, the outcome in series [3] was inactive. For the same compound, the viability at 0.25 µM in series [5] is 87.2%. For the same compound, the viability at 0.5 µM in series [7] stood at 81.7%. In [17], this compound gave an IC50 of 680 nM.
